# A selection: hits, their analogues and other compounds. The true share with any hit is near 1.3%.
# EBV gp42 inh: EBV gp42 inhibition | Q1HVG2 | Fluorescence polarization binding assay, mP read-out | inhibition, % (tested at 21.74 µM) | 220,000 tested, 0.42% active | AID 1085; in the data active = inhibition above about 50%
# C-LANA FP: KSHV C-LANA DNA binding inhibition; MBP-C-LANA/FAM-LBS DNA binding, fluorescence polarization; 340,000 tested, 0.078% active; inhibition, % at 9 µM;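 active = highest replicate inhibition at or above 60% at 9 µM, even if other replicates fall short; inactive = all replicates below 60% inhibition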;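 also: 0% = neutral control wells and 100% = 4 µM acridine orange control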
# Keap1 Nrf2 FP: inhibitors of human Keap1-Nrf2 protein-protein interaction | Q14145 | Keap1 Kelch-Nrf2 peptide fluorescence polarization, 1536-well | inhibition, % at 9.4 µM | 340,000 tested, 0.15% active | AID 504523; in the data active = inhibition above about 12%; inconclusive = no clear call, values can overlap the other calls; inactive = below about 7.3%;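 also: human Keap1 Kelch domain with fluorescein labeled Nrf2 9mer peptide probe; 0% = neutral control wells and 100% = peptide positive control; higher means more block of Keap1 binding to Nrf2 peptide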
# GRK2 inh: inhibitors of human GRK2 displacing RNA aptamer; P25098; 330,000 tested, 0.59% active; bead flow cytometry, FAM-aptamer displacement from GRK2; inhibition of aptamer binding, % at 10 µM;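 active = inhibition of aptamer binding above 40%, roughly 3 SD of noise, on plates passing a quality check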;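 also: median bead fluorescence of bound FAM aptamer so fluorescent compounds give negative values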
# Target sequence (P25098 whole entry, looked up): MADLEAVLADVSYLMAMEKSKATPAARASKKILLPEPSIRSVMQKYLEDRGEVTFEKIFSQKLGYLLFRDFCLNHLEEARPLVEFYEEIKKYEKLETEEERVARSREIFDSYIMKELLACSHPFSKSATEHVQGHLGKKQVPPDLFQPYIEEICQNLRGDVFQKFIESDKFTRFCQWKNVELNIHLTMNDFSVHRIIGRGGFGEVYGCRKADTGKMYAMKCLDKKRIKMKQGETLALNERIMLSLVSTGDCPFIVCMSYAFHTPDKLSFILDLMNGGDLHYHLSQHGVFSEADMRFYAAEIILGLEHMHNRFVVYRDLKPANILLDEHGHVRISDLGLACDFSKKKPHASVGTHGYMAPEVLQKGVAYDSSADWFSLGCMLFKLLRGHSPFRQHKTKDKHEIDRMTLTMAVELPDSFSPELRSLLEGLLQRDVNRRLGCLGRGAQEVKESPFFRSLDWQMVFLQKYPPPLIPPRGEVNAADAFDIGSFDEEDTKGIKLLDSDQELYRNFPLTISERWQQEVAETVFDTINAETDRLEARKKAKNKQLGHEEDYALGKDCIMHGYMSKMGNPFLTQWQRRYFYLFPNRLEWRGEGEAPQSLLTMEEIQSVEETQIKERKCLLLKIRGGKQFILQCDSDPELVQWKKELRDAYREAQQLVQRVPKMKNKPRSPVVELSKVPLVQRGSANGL
# MEX-5 binding: C. elegans MEX-5 TCR-2 RNA binding activity | Q9XUB2 | MEX-5/FITC-TCR2 RNA binding, fluorescence polarization; stronger effect = lower value | activity score (negative = inhibition of binding), % at 10 µM | 300,000 tested, 0.38% active | AID 1832;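 active = inhibition past about -25% in most replicates, and total fluorescence under double the plate's negative control median, limit read from the data; inconclusive = replicates evenly split on the limit, or fluorescence at least double controls; inactive = too little inhibition in most replicates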;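 also: 0% = DMSO and -100% = 5 µM competing unlabeled TCR2 RNA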
# T cell modulator: T cell immune modulation candidate. 2C CD8+ T cell-vesicle binding, flow cytometry; stronger effect = lower value. 330,000 tested, 0.068% active. response (vesicle binding), % at 7 µM;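 active = response, share of CD8 T cells binding vesicles, and their 90th percentile fluorescence all below set limits, cut at about 80% in these data, passing the limit was not always enough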;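 also: values below 100% mean blocked vesicle binding to the CD8+ T cells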
#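 Benchmarks: naked versus QL9-loaded vesicles / Assay system: purified 2C TCR transgenic mouse naive CD8+ T cells / Technique: high-throughput flow cytometry with anti-B7-1 and anti-CD8 staining / Timing: Cell–vesicle co-incubation 1.5 h at 37 °C, staining 20 min on ice / Read-out: percent CD8+ FL2 mean versus row control / Probe or stimulus: QL9-loaded Drosophila micro-vesicles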
# Active calls of the source: *; i = inactive; ? = inconclusive; . = no result shown; + = active, no number.
SMILES,EBV gp42 inh,C-LANA FP,Keap1 Nrf2 FP,GRK2 inh,MEX-5 binding,T cell modulator
CN(C)c1ccc(N=Cc2nc(-c3ccccc3)oc2OC(=O)c2cccc(Br)c2)cc1,-2.1,4.7,-9.8,0.0,-43.3*,63.5
CC1(C)SC[C@H](C(=O)Nc2cccc(Cl)c2)N1C=O,-3.6,-1.0,3.7,0.0,2.7,52.1*
O=[N+]([O-])c1ccc(N2N=C(c3ccco3)CC2c2ccccc2)cc1 (stereo unspecified),70.0*,1.8,0.4,5.0,-4.7,214.5
COc1ccc(-c2cc(C(=O)N/N=C(\C)c3ccco3)c3ccccc3n2)c(OC)c1,.,33.6,-2.3,0.0,-31.8*,148.5
N#Cc1c(SCC(N)=O)nc2c(c1-c1ccc(O)cc1)CCCC2,110.6*,4.2,1.0,0.0,0.7,153.2
CCCCN1C(=O)/C(=C/C=C2\N(C)c3ccccc3C2(C)C)SC1=S,+,.,.,0.0,.,422.0
Cc1cc(C)nc(NN2C(=O)/C(=C/c3ccc(O)cc3)SC2=S)n1,-104.9,-5.3,-7.6,84.0*,34.0,336.6
Cc1nn(C)cc1CNC(=O)c1cccc(F)c1,9.3,1.6,-4.5,0.0,2.6,414.0
C#CCNC(=O)C1=C[C@H](c2ccc(C#C)cc2)C[C@H](OCc2ccc(CO)cc2)O1,.,1.8,-6.2,3.0,3.4,511.9
Cc1ccccc1-n1c(SCc2c(C)noc2C)nnc1-c1cccnc1,89.1*,3.2,-1.0,0.0,-17.3,492.5
COc1ccccc1Nc1ccc2c(O)cc(S(=O)(=O)O)cc2c1,.,119.1*,7.9,.,.,.
CCc1c(C)nc(SCC(=O)NNC(=O)c2ccco2)[nH]c1=O,.,1.7,2.5,1.0,-37.0*,336.1
Nc1cc(C(=O)OCC(=O)NCc2ccco2)ccc1Cl,5.2,-2.1,-8.6,5.0,1.0,252.4
Cc1cccn2c(=O)c3cc(C#N)c(=NC(=O)c4cccs4)n(CCCOC(C)C)c3nc12,-4.1,11.9,-13.6,10.0,-44.6*,351.7
O=Cc1ccc2oc3nc4n(c(=O)c3c(=O)c2c1)CCCS4,85.1*,2.1,-1.2,14.0,-1.1,253.0
Cc1c(N2C(=O)CS/C2=N\N=C\c2ccccc2O)c(=O)n(-c2ccccc2)n1C,-11.1,0.0,-2.0,2.0,-0.5,258.9
CN(C)CCn1c(C(=O)O)cc2ccccc21,-7.8,1.8,0.9,0.0,-2.0,558.1
CN(Cc1nc2ccccc2c(=O)[nH]1)c1ccccc1,0.6,7.0,0.5,4.0,-0.1,188.3
C=CCOC(=O)C1=C(C)NC(=O)NC1c1ccc(OCC)cc1 (stereo unspecified),.,1.2,-1.1,0.0,1.2,169.1
NC(=O)c1c(NC(=O)C2CC=CCC2C(=O)O)sc2c1CCCCC2 (stereo unspecified),.,4.3,-4.2,48.0*,-0.2,155.7
CC1CCCN(CCCNC(=O)C2CC(=O)N(CCc3ccccc3)C2)C1 (stereo unspecified),.,-0.2,0.3,0.0,-1.7,364.9
CCn1c(CSc2nnc(-c3ccncc3)n2CCOC)nc2cc(C(=O)O)ccc21,8.0,2.0,-3.5,3.0,-4.0,165.4
Cc1ccc2[nH]c(=O)c(CN(CCO)Cc3nnnn3CCc3ccccc3)cc2c1,3.1,-0.8,-8.2,4.0,-32.0*,259.1
N#C/C(C(=O)N1CCCCC1)=C1/N=C(N)c2ccccc21,-14.8,-0.4,2.4,100.0*,-2.6,282.4
CCC(CO)Nc1ccc(-c2nn(C)c(=O)c3ccccc23)cc1[N+](=O)[O-] (stereo unspecified),-10.3,0.4,-6.9,0.0,-1.4,237.1
SMILES,EBV gp42 inh,C-LANA FP,Keap1 Nrf2 FP,GRK2 inh,MEX-5 binding,T cell modulator
COC(=O)c1ccc(NC(=O)c2ccc(NC(=O)c3ccco3)cc2)cc1,.,0.3,-2.5,83.0*,-4.2,583.0
C/C(=N\NC(=O)c1cc(C)nc2ccccc12)c1ccco1,-8.4,0.2,-3.9,24.0,2.5,314.2
c1ccc(-c2cn3nc(-c4ccccc4)c(-c4ccccc4)nc3n2)cc1,128.1*,21.6,1.6,1.0,-26.7*,360.3
CC(C)(C)C1CC=C2C(C#N)=C(N)C(C#N)(C#N)C(c3cccs3)C2C1 (stereo unspecified),.,.,.,1.0,-41.2*,540.3
O=C(CSC1=NNC(c2ccccn2)S1)Nc1ccc(C(F)(F)F)cc1 (stereo unspecified),-7.5,-0.3,-2.8,2.0,1.2,457.7
Cc1ccc2c(=O)n3c(nc2c1)C(Cc1ccccc1)NC(=O)c1cc(Cl)ccc1-3 (stereo unspecified),.,.,.,8.0,.,0.0*
CCc1ccc(N=C2NC(=O)/C(=C/c3cc(Br)c(OCC(=O)O)c(OC)c3)S2)cc1,.,-0.5,-2.6,0.0,-11.0,350.4
Cc1c(C(=O)OC2CCC(C)CC2)[nH]c2c1C(=O)CCC2 (stereo unspecified),-2.4,0.3,0.6,1.0,-0.3,629.6
COc1ccc(C2C3=C(CC(C)(C)CC3=O)N(CCN3CCOCC3)C3=C2C(=O)CC(C)(C)C3)cc1,-15.1,0.3,-1.2,1.0,-1.7,81.6
CSC1=NSC2=NC(=O)/C(=C/c3coc4ccccc4c3=O)C(=N)N12,73.8*,23.1,-85.9,5.0,.,295.6
NC(=O)c1ccsc1NC(=O)CCS(=O)(=O)c1ccc(F)cc1,.,0.2,-1.6,2.0,0.7,176.8
O=C1c2cccc3cccc(c23)C(=O)N1Cc1cccnc1,-3.4,-1.3,3.3,0.0,0.0,230.7
O=C(/C(Br)=C/Nc1cc(Cl)ccc1Cl)C(F)(F)F,-11.1,20.1,0.0,86.0*,-2.9,329.6
O=C1CCC/C(=N/NC(=O)c2sc3ccccc3c2Cl)C1,-71.2,15.6,-15.7,1.0,-27.5*,164.4
COc1cc(/C=C2\SC(=O)N(Cc3ccc(Cl)cc3)C2=O)cc([N+](=O)[O-])c1O,90.0*,0.1,-1.9,.,.,.
O=C(/C=C/c1cccc([N+](=O)[O-])c1)c1ccc2c(c1)OCCO2,6.2,1.2,-0.9,0.0,-1.3,250.3
Cc1nc2c3ccccc3nc(NNC(=O)CCC(=O)N3CCC(C)CC3)n2n1,.,1.4,4.3,0.0,-18.9,368.8
Nc1c(C(=O)CSc2nnnn2-c2ccc(O)cc2)c(=O)[nH]c(=O)n1C1CC1,.,1.3,-7.1,.,.,.
C=CCNC(=O)c1cc(-c2ccc(Br)cc2)on1,-29.1,0.3,-1.8,0.0,-1.6,343.8
O=C(Nc1ccncc1)c1ccc(S(=O)(=O)Nc2ccccc2)cc1,-15.3,-0.1,-1.6,2.0,2.7,119.3
CC(C)N=c1scc(-c2ccco2)n1/N=C/c1ccc(O)c(O)c1,-2.8,0.0,1.8,3.0,.,389.3
CCC(C)N1C(=O)/C(=C/c2c(NCCCOC(C)C)nc3c(C)cccn3c2=O)SC1=S (stereo unspecified),129.8*,9.8,-4.9,0.0,.,714.5
CC(=O)OCCCNc1cc(Sc2nc3ccccc3s2)c2nonc2c1[N+](=O)[O-],78.0*,6.2,1.3,1.0,-9.8,436.5
CCc1cc2c(SCC(=O)Nc3ccc(Cl)cn3)ncnc2s1,-39.7,0.4,3.1,.,.,.

# From PubChem
